Laboratory results reported in ChEMBL document CHEMBL1157581, “Synthesis, metabolism and in vitro cytotoxicity studies on novel lavendamycin antitumor agents” (Bioorg Med Chem, 2010).
Active and inactive are the calls of the source. The rule behind the calls is not given here.

Experiments:
BE [1] = test: Selectivity index, ratio of IC50 for NQO1 deficient human BE cells to IC50 for human BE cells expressing human NQO1
[2] = target: NAD(P)H dehydrogenase [quinone] 1 (Homo sapiens) (UniProt P15559); test: Activity of human NQO1 assessed as initial rate of compound reduction per mg of protein at 25 uM in presence of NADH by cytochrome c reduction assay
Outline: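 Recombinant human NQO1 (0.1–3 µg) with cytochrome c 70 µM as terminal electron acceptor, NADH 1 mM, substrate 25 µM in 25 mM Tris-HCl pH 7.4 containing 0.7 mg/mL BSA and 0.1% Tween-20, room temperature, started with NADH. A550 followed; initial rate from linear 0–30 s segment, ε 21.1 mM⁻¹ cm⁻¹, µmol cytochrome c/min/mg NQO1; at least triplicate.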

BE [3] = test: Cytotoxicity against NQO1 deficient human BE cells after 3 to 5 days by MTT assay; type: functional, cell-based
Outline: (§1)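 BE colon adenocarcinoma cells and NQO1-transfected BE-NQ cells (337 nmol/min/mg protein, DCPIP) in MEM with 10% FBS, 37 °C, 5% CO2. Seeded 10,000 cells/mL, attached 16 h, exposed 2 h, then washed out into fresh medium for 3–5 days. MTT 50 µg, 4 h, formazan in DMSO, A560; IC50 from semi-log plots of percent control.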

BE [4] = test: Cytotoxicity against human BE cells expressing human NQO1 after 3 to 5 days by MTT assay; type: functional, cell-based
Outline: as §1

A549 [5] = test: Suppression of clonogenic survival of human A549 cells at <100 nM; type: functional, cell-based
A549 [6] = test: Inhibition of clonogenic survival of human A549 cells at 100 nM; type: functional
BE [7] = test: Selectivity index, ratio of IC50 for human BE cells expressing human NQO1 to IC50 for NQO1 deficient human BE cells; type: functional

Chain of NAD(P)H dehydrogenase [quinone] 1 (Homo sapiens) (P15559 whole entry): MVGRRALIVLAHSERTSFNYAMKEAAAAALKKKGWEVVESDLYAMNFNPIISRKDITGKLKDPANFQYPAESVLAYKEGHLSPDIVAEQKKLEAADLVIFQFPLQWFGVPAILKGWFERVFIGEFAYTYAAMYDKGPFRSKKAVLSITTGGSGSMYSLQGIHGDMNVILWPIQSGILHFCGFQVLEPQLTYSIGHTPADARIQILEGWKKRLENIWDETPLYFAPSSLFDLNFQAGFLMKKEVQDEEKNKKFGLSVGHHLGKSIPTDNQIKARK

In the case of `CC(=O)NC1=CC(=O)c2ccc(-c3nc(C(=O)N4CCCC4)cc4c3[nH]c3ccccc34)nc2C1=O`, the “Ratio IC50” value (BE [1]) is reported as 2.1, the Activity [2] is reported as 43 µmol/min and the IC50 (BE [3]) is reported as 13 µM. For the same compound, the IC50 (BE [4]) was 6.2 µM.

For `CCCCOC(=O)c1cc2c([nH]c3ccccc32)c(-c2ccc3c(n2)C(=O)C(NC(=O)CCC(=O)O)=CC3=O)n1`, the “Ratio IC50” value (BE [1]) was 1.6, the Activity [2] was 5.2 µmol/min and the IC50 (BE [3]) was 12 µM. It also gave an IC50 (BE [4]) of 7.6 µM.

`NC1=CC(=O)c2ccc(-c3nc(C(=O)N4CCCC4)cc4c3[nH]c3ccccc34)nc2C1=O` was tested, and the “Ratio IC50” value (BE [1]) was over 1.1, the Activity [2] was 35 µmol/min and the IC50 (BE [3]) was over 50 µM. It also gave an IC50 (BE [4]) of 45 µM.

For `NC(=O)c1cc2c([nH]c3ccccc32)c(-c2ccc3c(n2)C(=O)C(NC(=O)CCl)=CC3=O)n1`, the “Ratio IC50” value (BE [1]) was 2.1, the Activity [2] was 13 µmol/min and the IC50 (BE [3]) was 12 µM. For the same compound, the IC50 (BE [4]) was 5.8 µM.

In the case of `COC(=O)c1cc2c([nH]c3ccccc32)c(-c2ccc3c(n2)C(=O)C(NC=O)=CC3=O)n1`, the “Ratio IC50” value (BE [1]) is reported as 1.4, the Activity [2] is reported as 20 µmol/min and the IC50 (BE [3]) is reported as 14 µM. The IC50 (BE [4]) was 10 µM.

`CCOC(=O)c1cc2c([nH]c3ccc(O)cc32)c(-c2ccc3c(n2)C(=O)C(NC(C)=O)=CC3=O)n1` was tested, and the “Ratio IC50” value (BE [1]) was 0.8, the Activity [2] was 21 µmol/min and the IC50 (BE [3]) was 4 µM. It also gave an IC50 (BE [4]) of 4.8 µM.

`COC(=O)c1nc(-c2ccc3c(n2)C(=O)C(N)=C(OC)C3=O)c2[nH]c3ccccc3c2c1C` was tested, and the inhibition (A549 [5]) was “Active”.

`N=C1C=C(O)c2ccc(-c3nc(C(N)=O)cc4c3[nH]c3ccccc34)nc2C1=O` gave an inhibition at 0.1 µM (A549 [6]) of 100%.

For `CC(=O)NC1=CC(=O)c2ccc(-c3nc(C(=O)N4CCN(Cc5ccccc5)CC4)cc4c3[nH]c3ccccc34)nc2C1=O`, the “Ratio IC50” value (BE [1]) was 0.7, the Activity [2] was 8.7 µmol/min and the IC50 (BE [3]) was 6.5 µM. It also gave an IC50 (BE [4]) of 9.8 µM.

Work on `CC(=O)NC1=CC(=O)c2ccc(-c3nc(C(=O)NCCO)cc4c3[nH]c3ccccc34)nc2C1=O` yielded an Activity [2] of 2.2 µmol/min, an IC50 (BE [3]) of over 50 µM and an IC50 (BE [4]) of over 50 µM.

For `CCCOC(=O)c1cc2c([nH]c3ccccc32)c(-c2ccc3c(n2)C(=O)C(NC(C)=O)=CC3=O)n1`, the “Ratio IC50” value (BE [1]) was 1.3, the Activity [2] was 6.8 µmol/min and the IC50 (BE [3]) was 3.2 µM. For the same compound, the IC50 (BE [4]) was 2.4 µM.

For `CCOC(=O)c1cc2c([nH]c3ccccc32)c(-c2ccc3c(n2)C(=O)C(NC(C)=O)=CC3=O)n1`, the “Ratio IC50” value (BE [1]) was 1.3, the Activity [2] was 3.6 µmol/min and the IC50 (BE [3]) was 13 µM. It also gave an IC50 (BE [4]) of 10 µM.

In the case of `COC(=O)c1[nH]c(-c2ccc3c(n2)C(=O)C(NC(C)=O)=CC3=O)c2nc3ccccc3c-2c1C`, the inhibition (A549 [5]) is reported as “Active”.

Work on `COC(=O)c1cc2c([nH]c3ccccc32)c(-c2ccc3c(n2)C(=O)C(NC(=O)C(C)C)=CC3=O)n1` yielded an Activity [2] of 0.04 µmol/min, an IC50 (BE [3]) of over 50 µM and an IC50 (BE [4]) of over 50 µM.

For `NC1=CC(=O)c2ccc(-c3nc(C(=O)NCCO)cc4c3[nH]c3ccccc34)nc2C1=O`, the “Ratio IC50” value (BE [1]) was 1, the Activity [2] was 26 µmol/min and the IC50 (BE [3]) was 1.1 µM. The IC50 (BE [4]) was 1.1 µM.

`CCOC(=O)c1cc2c([nH]c3ccccc32)c(-c2ccc3c(n2)C(=O)C(N)=C(Cl)C3=O)n1` gave an Activity [2] of 6.9 µmol/min, an IC50 (BE [3]) of over 50 µM and an IC50 (BE [4]) of over 50 µM.

`O=C(CCl)NC1=CC(=O)c2ccc(-c3nc(C(=O)N4CCCC4)cc4c3[nH]c3ccccc34)nc2C1=O` was tested, and the “Ratio IC50” value (BE [1]) was 2.7, the Activity [2] was 34 µmol/min and the IC50 (BE [3]) was 8 µM. The IC50 (BE [4]) was 3 µM.

In the case of `COC(=O)c1nc(-c2ccc3c(n2)C(=O)C(N)=CC3=O)c2[nH]c3ccc(O)cc3c2c1C`, the “Ratio IC50” value (BE [1]) is reported as 2.5, the Activity [2] is reported as 31 µmol/min and the IC50 (BE [3]) is reported as 14 µM. For the same compound, the IC50 (BE [4]) was 5.7 µM.

`CC(=O)NC1=CC(=O)c2ccc(-c3nc(C(=O)NCC(O)CO)cc4c3[nH]c3ccccc34)nc2C1=O` (stereo not given) was tested, and the “Ratio IC50” value (BE [1]) was over 2.8, the Activity [2] was 36 µmol/min and the IC50 (BE [3]) was over 50 µM. The IC50 (BE [4]) was 18 µM.

In the case of `CCC(C)OC(=O)c1cc2c([nH]c3ccccc32)c(-c2ccc3c(n2)C(=O)C(NC(C)=O)=CC3=O)n1` (stereo not given), the “Ratio IC50” value (BE [7]) is reported as 0.8, the Activity [2] is reported as 3.9 µmol/min and the IC50 (BE [3]) is reported as 33 µM. It also gave an IC50 (BE [4]) of 40 µM.

With `COC(=O)c1cc2c([nH]c3ccccc32)c(-c2ccc3c(n2)C(=O)C(N)=CC3=O)n1` the “Ratio IC50” value (BE [1]) was 2, the Activity [2] was 28 µmol/min and the IC50 (BE [3]) was 45 µM. The IC50 (BE [4]) was 22 µM.

In the case of `COC(=O)c1cc2c([nH]c3ccccc32)c(-c2ccc3c(n2)C(=O)C(NC(C)=O)=CC3=O)n1`, the inhibition (A549 [5]) is reported as “Active”.

For `NC1=CC(=O)c2ccc(-c3nc(C(=O)N4CCOCC4)cc4c3[nH]c3ccccc34)nc2C1=O`, the “Ratio IC50” value (BE [1]) was 9, the Activity [2] was 103 µmol/min and the IC50 (BE [3]) was 18 µM. The IC50 (BE [4]) was 2 µM.

For `CC(C)CCOC(=O)c1cc2c([nH]c3ccc(O)cc32)c(-c2ccc3c(n2)C(=O)C(N)=CC3=O)n1`, the Activity [2] was 2.9 µmol/min, the IC50 (BE [3]) was over 50 µM and the IC50 (BE [4]) was over 50 µM.

For `COC(=O)c1[nH]c(-c2ccc3c(n2)C(=O)C(=N)C(Cl)=C3O)c2nc3ccccc3c-2c1C`, the inhibition at 0.1 µM (A549 [6]) was 70% and the inhibition (A549 [5]) was “Active”.

Work on `COC(=O)c1nc(-c2ccc3c(n2)C(=O)C(NC(=O)c2ccco2)=CC3=O)c2[nH]c3ccccc3c2c1C` yielded an Activity [2] of 5.8 µmol/min, an IC50 (BE [3]) of over 50 µM and an IC50 (BE [4]) of over 50 µM.
